The nature of data set [1]: Partition coefficient (logP). Type of data set: physicochemical. The following applies: octanol/water.
Data set [2] in a line: Half life is the time required for hydrolysis of compound to 3TC in HBV medium at 37 degree celsius. The format is ADME. Put shortly:
(§1)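 Compound in DMSO diluted 1:100 into medium, final concentration around 5×10^-4 M, and held at 37 °C. Media: PBS (0.01 M, pH 7.4), HepG2.2.15 culture medium, or MT-4 medium (RPMI 1640 + 10% FCS). Samples taken over time and quenched in ice-cold methanol. Conversion to 3TC followed by HPLC at 317 nm. t1/2 is the time to 50% hydrolysis.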

Data set [3] in a line: Half life is the time required for hydrolysis of compound to 3TC in HepG 2.2.15 lysate medium at 37 degree celsius. The format is ADME, HepG2 2.2.15. The following applies: human, HepG 2.2.15 cell lysate. In short, it runs like this: (§2)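 Cell lysates prepared from PBS-washed HepG2.2.15 or MT-4 cells, about 10×10^6 cells/mL, in Tris-HCl 50 mM, NaCl 150 mM, EDTA 0.1 mM, 0.5% NP40 and protease inhibitors. Lysis 10 min on ice, then centrifuged; supernatant used. Compound added from DMSO to a final concentration around 5×10^-4 M, 37 °C. Timed samples quenched in cold methanol, HPLC at 317 nm. t1/2 is the time to 50% conversion to 3TC.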

A short description of data set [4]: Half life is the time required for hydrolysis of compound to 3TC in PBS medium at 37 degree celsius. Type of data set: ADME. In short, it runs like this: as §1
For data set [5], the system named is MT4. The data set is described as follows: Effective concentration to inhibit HIV-1 IIIB cytopathicity in MT-4 cells was determined in vitro. Type of data set: functional, cell-based. The note with it: Homo sapiens. In short, it runs like this:
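HIV-1 IIIB-infected MT-4 cells (RPMI 1640, 10% FCS); inhibition of virus-induced cytopathicity read 5 days post-infection; EC50 = concentration inhibiting cytopathicity by 50%.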
For orientation: Damage to the host cells serves as the signal in cytopathic effect assays.

Data set [6] has as its system MT4. Nature of the data set: Concentration required to cause death of MT-4 cells was determined in vitro. The format is functional. The note with it: Homo sapiens. In short, it runs like this: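 Uninfected (mock-infected) MT-4 cells grown in RPMI 1640 + 10% heat-inactivated FCS, 2 mM L-glutamine, gentamicin; viability measured at day 5 at 37 °C, 5% CO2; CC50 = concentration causing 50% death of uninfected cells.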

The test system of data set [7] is PBMC. Nature of the data set: Concentration required to cause death of PBMC cells was determined in vitro. The format is functional. The note with it: Homo sapiens. Put shortly: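 Healthy-donor PBMCs activated 3 days with PHA-P (1 μg/mL) and rhIL-2 (5 IU/mL), 100 000 cells/well in RPMI 1640/10% FCS + 20 IU/mL rhIL-2; drug-induced cytotoxicity judged by microscopic observation; CC50 = concentration causing 50% death of uninfected cells.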

Data set [8] has as its system PBMC. The data set is described as follows: Effective concentration to inhibit HIV-1 LAI cytopathicity in PBMC cells was determined in vitro. The format is functional, cell-based. The note with it: Homo sapiens. Put shortly: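 PHA-P/rhIL-2-activated PBMCs (100 000/well) pretreated 30 min with compound, then infected with 75 TCID50 HIV-1/LAI; supernatant RT activity measured at day 7; triplicates, mean ± SD; EC50 from percent of untreated controls, 50% inhibition of replication.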

For data set [9], the system named is MT4. Nature of the data set: Selectivity index is the ratio of CC50 to EC50 values. The format is functional. Put shortly:
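Selectivity index = CC50/EC50 for uninfected versus HIV-1-infected MT-4 cells or PBMCs.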

Data set [10] is described as follows: Half life is the time required for hydrolysis of compound to 3TC in HIV medium at 37 degree celsius. Type of data set: ADME. In short, it runs like this: as §1
Data set [11] in a line: Half life is the time required for hydrolysis of compound to 3TC in MT-4 lysate medium at 37 degree celsius. The format is ADME. The following applies: human, MT-4 cell lysate. Put shortly:
as §2

The test system of another data set is HepG2. Nature of the data set: Effective concentration to inhibit hepatitis B virus DNA formation in HepG2.2.15 cells was determined in vitro. The note with it: Homo sapiens.

Data on four compounds can be found in ChEMBL document CHEMBL1148483, “Potent nonclassical nucleoside antiviral drugs based on the N,N-diarylformamidine concept” (J Med Chem, 2004).

Values joined by “and” are separate entries in the source; they are usually repeats but may differ in a detail not shown here. Equal entries are not always repeated.

As to `CN(C)/C=N/c1ccn(C2CSC(CO)O2)c(=O)n1` (stereo not drawn), the logP – broadly, the decadic logarithm of the partition coefficient of the neutral form, usually between octanol and water – in data set [1] is 1.02. Further, the half-life (in general, how long it takes for the measured level to halve) in data set [2] is 2 h; in data set [3], 3 h; in [4], 3.5 h; in data set [10], 2.5 h; in [11], 4.5 h. In addition, the EC50 (commonly the concentration at which the effect is half-maximal) in the data set on MT4 [5] was 570 nM; in the data set on PBMC [8] it was 23.7 nM; in the data set on HepG2, 10 nM. Also, the CC50 (in general, the concentration at which the toxic effect on the cells reaches its halfway point) is more than 440000 nM in the data set on MT4 [6] and more than 10000 nM in the data set with PBMC [7]. Further, the SI in the data set on MT4 [9] was >772 and >422.
The compound `O=c1nc(/N=C/N2CCOCC2)ccn1C1CSC(CO)O1` (stereo not drawn) gave a logP in data set [1] of 0.62. The half-life was 1 h in [2]; 2.5 h in data set [3]; 2.5 h in data set [4]; 1.5 h in data set [10]; 3.5 h in [11]. Also, the values for the EC50 in the data set with MT4 [5], in the data set with PBMC [8] and in the data set on HepG2 were 400 nM, 6.2 nM and 50 nM, respectively. The CC50 is more than 265000 nM in the data set with MT4 [6] and more than 10000 nM with PBMC [7].
As for `Nc1ccn([C@@H]2CS[C@H](CO)O2)c(=O)n1` [LAMIVUDINE], the logP in data set [1] stood at 0.06. Also, the EC50 in the data set on MT4 [5] was 500 nM; in the data set on PBMC [8], 11.6 nM; with HepG2, 200 nM. Also, the cytotoxic concentration (CC50) in the data set on MT4 [6] is more than 44000 nM; with PBMC [7], more than 10000 nM.
Compound `Nc1ccn([C@H]2CC[C@@H](CO)O2)c(=O)n1` [ZALCITABINE] yielded a logP in data set [1] of -0.58. Also, in the data set with MT4 [5], the EC50 amounted to 1040 nM. In the data set on MT4 [6], this compound gave a cytotoxic concentration (CC50) of 141000 nM. The SI in the data set with MT4 [9] came to 135.
